Calls of active or inactive are those of the source. No cut-off for these calls is given here.
Experiments:
[1] = Cytotoxicity against mouse RAW264.7 cells assessed as cell viability at 500 uM measured after 24 hrs by MTT assay relative to control; type: cell-based; conditions: read-out: Activity
Method in brief: (§1)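 RAW 264.7 murine macrophages grown in RPMI-1640 with 10% heat-inactivated FBS at 37 °C, 5% CO2. Cells seeded at 4 x10^4 per well and exposed 24 h to 0–500 µM compound (DMSO 0.2% final). Medium replaced with 0.5 mg/mL MTT for 4 h, formazan dissolved in isopropanol, absorbance read at 570 nm. Triplicates in three independent experiments.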

[2] = Cytotoxicity against mouse RAW264.7 cells assessed as cell viability at 100 uM measured after 24 hrs by MTT assay relative to control; type: cell-based; conditions: read-out: Activity; method in brief: as §1
[3] = biological target: T1, Prostaglandin G/H synthase 1 (Bos taurus) (UniProt O62664); experiment: Inhibition of bovine COX1 at 100 uM using arachidonic acid as substrate preincubated for 5 mins followed by substrate addition and measured after 5 mins by […]-based fluorescence assay relative to control
T1 sequence (whole entry): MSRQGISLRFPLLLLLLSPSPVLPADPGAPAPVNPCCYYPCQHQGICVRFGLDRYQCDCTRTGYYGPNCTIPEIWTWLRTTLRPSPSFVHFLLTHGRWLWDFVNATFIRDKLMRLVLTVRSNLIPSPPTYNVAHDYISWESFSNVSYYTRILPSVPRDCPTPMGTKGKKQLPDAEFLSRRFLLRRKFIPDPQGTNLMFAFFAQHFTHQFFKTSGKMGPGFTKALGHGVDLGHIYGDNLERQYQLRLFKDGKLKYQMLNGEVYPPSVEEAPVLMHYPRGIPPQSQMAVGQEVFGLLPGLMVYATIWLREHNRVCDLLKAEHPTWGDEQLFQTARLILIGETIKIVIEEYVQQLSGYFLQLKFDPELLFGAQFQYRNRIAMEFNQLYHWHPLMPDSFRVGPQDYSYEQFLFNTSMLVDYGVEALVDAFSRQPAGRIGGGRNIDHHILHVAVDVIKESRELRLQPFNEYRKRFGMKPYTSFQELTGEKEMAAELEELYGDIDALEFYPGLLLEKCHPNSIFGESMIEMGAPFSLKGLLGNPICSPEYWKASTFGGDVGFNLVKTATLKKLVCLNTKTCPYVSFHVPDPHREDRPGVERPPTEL
Method in brief: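 Bovine COX-1 preincubated 5 min in buffer with compound (100 µM) or SC-560 as reference. ADHP and arachidonic acid then added, and resorufin fluorescence read after 5 min (ex 530–540 / em 585–595 nm). Resorufin arises from ADHP reacting with the COX-derived PGG2.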

[4] = Selectivity index, ratio of inhibition of human recombinant COX-2 at 100 uM to inhibition of bovine COX-1 at 100 uM
Method in brief: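 SI is COX-2/COX-1 activity ratio. Percent inhibition at 100 µM: human recombinant COX-2 (15 min preincubation) and bovine COX-1 (5 min preincubation). Fluorometric ADHP/arachidonic acid read-out after 5 min.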

[5] = biological target: T2, Nitric oxide synthase, inducible (Mus musculus) (UniProt P29477); experiment: Inhibition of iNOS in mouse macrophages assessed as reduction in LPS-induced nitric oxide production at 50 uM incubated for overnight by griess assay relative to control
T2 sequence (whole entry): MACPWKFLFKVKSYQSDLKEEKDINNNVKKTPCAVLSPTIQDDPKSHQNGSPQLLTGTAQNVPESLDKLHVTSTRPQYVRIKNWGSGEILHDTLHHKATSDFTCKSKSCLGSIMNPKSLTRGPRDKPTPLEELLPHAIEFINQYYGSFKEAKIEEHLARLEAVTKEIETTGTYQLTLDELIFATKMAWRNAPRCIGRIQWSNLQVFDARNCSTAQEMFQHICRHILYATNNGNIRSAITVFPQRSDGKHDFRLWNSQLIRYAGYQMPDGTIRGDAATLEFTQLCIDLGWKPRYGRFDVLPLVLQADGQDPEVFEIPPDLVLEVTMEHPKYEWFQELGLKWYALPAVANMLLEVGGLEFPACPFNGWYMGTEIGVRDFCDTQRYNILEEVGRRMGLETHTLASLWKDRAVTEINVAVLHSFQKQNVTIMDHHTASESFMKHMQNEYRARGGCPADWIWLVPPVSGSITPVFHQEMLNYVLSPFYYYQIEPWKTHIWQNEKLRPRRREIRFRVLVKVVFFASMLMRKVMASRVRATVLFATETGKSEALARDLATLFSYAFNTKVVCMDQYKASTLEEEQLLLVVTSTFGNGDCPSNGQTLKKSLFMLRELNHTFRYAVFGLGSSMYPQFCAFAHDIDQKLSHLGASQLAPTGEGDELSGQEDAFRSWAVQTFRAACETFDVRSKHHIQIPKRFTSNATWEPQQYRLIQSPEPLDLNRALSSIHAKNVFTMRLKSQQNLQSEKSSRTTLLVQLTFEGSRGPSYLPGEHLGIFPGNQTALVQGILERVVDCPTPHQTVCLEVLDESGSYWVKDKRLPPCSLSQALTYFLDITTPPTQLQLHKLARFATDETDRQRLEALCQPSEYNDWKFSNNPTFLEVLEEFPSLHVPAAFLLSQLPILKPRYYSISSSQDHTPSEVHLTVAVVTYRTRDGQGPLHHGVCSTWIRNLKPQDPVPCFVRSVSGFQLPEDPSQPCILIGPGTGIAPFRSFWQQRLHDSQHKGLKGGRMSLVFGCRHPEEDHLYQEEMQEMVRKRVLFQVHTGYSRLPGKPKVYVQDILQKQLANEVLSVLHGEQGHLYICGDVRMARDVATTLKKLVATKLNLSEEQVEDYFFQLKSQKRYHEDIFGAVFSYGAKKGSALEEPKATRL
Method in brief: (§2)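 Murine macrophages seeded at 4 x10^4 per well with compound at 50 or 100 µM, with or without LPS (100 ng/mL), overnight under standard conditions. Supernatant mixed 1:1 with Griess reagent and read at 570 nm. Nitrite quantified from a NaNO2 standard curve. Triplicates in three independent experiments.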

[6] = biological target: T2, Nitric oxide synthase, inducible (Mus musculus); experiment: Inhibition of iNOS in mouse macrophages assessed as reduction in LPS-induced nitric oxide production at 100 uM incubated for overnight by griess assay relative to control; method in brief: as §2
Rattus norvegicus = experiment: Antiinflammatory activity in Wistar rat assessed as inhibition of carrageenan-induced paw edema formation at 100 mg/kg, po administered 1 hr before carrageenan stimulation and measured after up to 6 hrs relative to control; type: functional
Method in brief: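 Male Wistar rats (250–300 g), N = 5 per group, dosed orally 1 h before 0.1 mL of 1% carrageenan in physiological saline was injected into the right paw. Paw volume was read by plethysmometer at 0, 1, 2, 3, 4, 5 and 6 h. Edema was taken as the right-minus-left paw volume difference. % inhibition = (untreated − treated)/untreated × 100 at each time point.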

[7] = biological target: T3, Prostaglandin G/H synthase 2 (Homo sapiens, UniProt P35354); experiment: Inhibition of human recombinant COX-2 using arachidonic acid as substrate preincubated for 15 mins followed by substrate addition and measured after 5 mins by […]-based fluorescence assay
T3 sequence (P35354 whole entry): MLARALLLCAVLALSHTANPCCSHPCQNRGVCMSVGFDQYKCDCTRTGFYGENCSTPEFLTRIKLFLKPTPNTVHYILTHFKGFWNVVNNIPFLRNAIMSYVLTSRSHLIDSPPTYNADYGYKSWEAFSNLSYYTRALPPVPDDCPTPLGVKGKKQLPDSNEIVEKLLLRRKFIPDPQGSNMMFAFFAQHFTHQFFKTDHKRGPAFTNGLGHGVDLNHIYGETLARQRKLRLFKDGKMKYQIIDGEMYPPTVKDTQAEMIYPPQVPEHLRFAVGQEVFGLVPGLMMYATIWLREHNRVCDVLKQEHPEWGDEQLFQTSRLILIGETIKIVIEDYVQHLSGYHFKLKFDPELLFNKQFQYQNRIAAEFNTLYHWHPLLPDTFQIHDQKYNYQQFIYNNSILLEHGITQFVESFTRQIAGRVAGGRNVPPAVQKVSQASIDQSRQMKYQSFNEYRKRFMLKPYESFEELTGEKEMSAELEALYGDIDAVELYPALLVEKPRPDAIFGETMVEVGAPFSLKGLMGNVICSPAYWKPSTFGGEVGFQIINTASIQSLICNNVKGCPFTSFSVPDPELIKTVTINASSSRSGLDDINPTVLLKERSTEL
Method in brief: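 Human recombinant COX-2 preincubated 15 min in buffer with compound (100 µM) or DuP-697 as reference. ADHP and arachidonic acid then added, and resorufin fluorescence read after 5 min (ex 530–540 / em 585–595 nm).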

RAW264.7 = experiment: Cytotoxicity against mouse RAW264.7 cells assessed as reduction in cell viability at 500 uM measured after 24 hrs by MTT assay; type: cell-based; conditions: raw264.7, 24 h; method in brief: as §1

Row | Compound | viability at 24 h, 500 µM [1] [%] | viability at 24 h, 100 µM [2] [%] | inhibition [3] [%] | Selectivity Index [4] | inhibition [5] [%] | inhibition [6] [%] | inhibition in vivo at 100 mg/kg (Rattus norvegicus) [%] | IC50 [7] [µM] | inhibition (Rattus norvegicus) | Activity (RAW264.7)
1 | O=[N+]([O-])c1ccc(-c2nc3ccccc3n2-c2ccc([N+](=O)[O-])cc2)cc1 | ≤ 90 | ≤ 90 | 29.3 | 1.63 | 22.4 | 33.8 | 42 | – | – | –
2 | O=[N+]([O-])c1ccc(-n2c(-c3ccccc3)nc3ccccc32)cc1 | – | > 90 | 40.6 | 1.05 | 38.1 | 44 | – | 162 | Active | Toxic
3 | CC(=O)Nc1ccc(-n2c(-c3ccc(Cl)cc3)nc3ccccc32)cc1 | – | > 90 | 47.4 | 0.51 | 75.9 | 86.4 | – | – | Active | –
4 | Nc1ccc(-n2c(-c3ccc(Br)cc3)nc3ccccc32)cc1 | ≥ 80 | > 90 | 62.3 | 0.11 | 62.5 | 74.2 | – | – | Active | –
5 | CC(C)Cc1ccc(C(C)C(=O)O)cc1 (stereo not drawn) [IBUPROFEN] | – | – | 56.6 | – | 82.1 | 83.7 | 42 | – | – | –
6 | CC(=O)Nc1ccc(-n2c(-c3ccc(Br)cc3)nc3ccccc32)cc1 | – | > 90 | 48.7 | 0.58 | 77.3 | 83.6 | – | – | Active | –
7 | O=[N+]([O-])c1ccc(-n2c(-c3ccc(Br)cc3)nc3ccccc32)cc1 | – | > 90 | 18.3 | 2.77 | 46.5 | 45.8 | 42 | 102 | – | Toxic
8 | N#Cc1ccc(-c2nc3ccccc3n2-c2ccc([N+](=O)[O-])cc2)cc1 | – | > 90 | 29 | 1.63 | 24.4 | 46 | – | – | Active | Toxic
9 | CC(=O)Nc1ccc(-c2nc3ccccc3n2-c2ccc(NC(C)=O)cc2)cc1 | – | > 90 | 59.5 | 0.53 | 10.1 | 15.3 | – | – | Active | –
10 | O=[N+]([O-])c1ccc(-n2c(-c3ccc(Cl)cc3)nc3ccccc32)cc1 | – | > 90 | 17.6 | 1.37 | 53.2 | 53.9 | – | – | Active | Toxic
11 | O=C(O)c1ccc(-c2nc3ccccc3n2-c2ccc([N+](=O)[O-])cc2)cc1 | – | > 90 | 31 | 1.06 | 32.6 | 46.2 | – | – | Active | Toxic
12 | Cc1ccc(-c2ncc(Cl)cc2-c2ccc(S(C)(=O)=O)cc2)cn1 [ETORICOXIB] | – | – | 23.4 | 2.68 | 79.8 | 87.3 | 35 | – | – | –

From ChEMBL document CHEMBL4627345, “Anti-inflammatory effect and inhibition of nitric oxide production by targeting COXs and iNOS enzymes with the 1,2-diphenylbenzimidazole pharmacophore” (Bioorg Med Chem, 2020)
